Experimental data as given in ChEMBL document CHEMBL3393035, “Novel agonists of benzodiazepine receptors: design, synthesis, binding assay and pharmacological evaluation of 1,2,4-triazolo[1,5-a]pyrimidinone and 3-amino-1,2,4-triazole derivatives” (Bioorg Med Chem, 2015).
Calls of active or inactive are those of the source. No cut-off for these calls is given here.

Experiments:
Mus musculus [1] = assay: Induction of anterograde amnesia in NMRI albino mouse assessed as reduction in latency to enter dark compartment at 1 mg/kg, ip by passive avoidance test; type: functional, organism-based; parameters: dose 1 mg/kg
Method in brief: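 Male NMRI mice (18-22 g), n=8 per group, received midazolam i.p. in distilled water, 5 ml/kg. In the passive avoidance test, mice were placed in the lit compartment on the testing day, 24 h later, and latency to enter the dark compartment was recorded. Data are mean + SEM.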

[2] = Displacement of [3H]-flumazenil from benzodiazepine receptor in Sprague-Dawley rat brain cortical membranes incubated for 35 mins
Method in brief: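 Rat cortex membranes: homogenized in ice-cold 30 mM Tris-HCl pH 7.4, washed by repeated centrifugation at 4°C, 37°C 30 min preincubation, stored -20°C. 100 µg membrane protein in 50 mM Tris-HCl pH 7.4 with 8.6×10^-5 nmol [3H]-flumazenil plus increasing competitor, 0.5 mL, 30°C 35 min; stopped by centrifugation. NSB with 100 µM diazepam; triplicates; IC50 by nonlinear regression.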

Mus musculus [3] = assay: Anticonvulsant activity in ip dosed NMRI mouse assessed as reduction in PTZ-induced lethal convulsion dosed 30 mins before PTZ injection and measured 30 mins post PTZ challenge; type: functional
Method in brief: (§1)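 Male NMRI mice (18-22 g) were given drug i.p. at 5 ml/kg in DMSO:water (1:10), 30 min before PTZ 100 mg/kg i.p. (in water). Mice were watched for 30 min after PTZ and deaths were counted.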

Mus musculus [4] = assay: Hypnotic effect in NMRI albino mouse assessed as potentiation of pentobarbital sleeping time by measuring duration of loss of righting reflex at 1 mg/kg, ip dosed 30 mins before pentobarbital challenge; type: functional, organism-based; parameters: dose 1 mg/kg
Method in brief: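 Male NMRI mice (18-22 g), n=8 per group, received diazepam i.p. in DMSO:water (1:10), 5 ml/kg. Pentobarbital 65 mg/kg i.p. followed 30 min later. Sleep time was the duration of loss of righting reflex; mice were kept on an electric blanket against hypothermia. Data are mean + SEM.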

Mus musculus [5] = assay: Anticonvulsant activity in ip dosed NMRI mouse assessed as reduction in PTZ-induced lethal convulsion dosed 30 mins before PTZ injection and co-treated with BZD antagonist flumazenil and measured 30 mins post PTZ challenge; type: functional, organism-based; method in brief: as §1
Mus musculus [6] = assay: Anticonvulsant activity in ip dosed NMRI mouse assessed as reduction in MES-induced seizures by measuring occurrence of hind limb tonic extensions dosed 30 mins before MES injection and measured 30 mins post MES challenge; type: functional; conditions: Hindlimb
Method in brief: (§2)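 Male NMRI mice (18-22 g) were given drug i.p. at 5 ml/kg in DMSO:water (1:10), 30 min before maximal electroshock (60 Hz, 37.2 mA, 0.25 s). The read-out was occurrence of hind limb tonic extension.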

Mus musculus [7] = assay: Anticonvulsant activity in ip dosed NMRI mouse assessed as reduction in MES-induced seizures by measuring occurrence of hind limb tonic extensions dosed 30 mins before MES injection and co-treated with 10 mg/kg BZD antagonist flumazenil and measured 30 mins post MES challenge; type: functional, organism-based; parameters: dose 10 mg/kg; conditions: Hindlimb; method in brief: as §2
Mus musculus [8] = assay: Toxicity in NMRI albino mouse at 150 mg/kg, ip assessed as induction hypnosis measured after 24 hrs post dose; type: organism-based; parameters: dose 150 mg/kg, route intraperitoneal; conditions: in vivo
Method in brief: (§3)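 Ten randomly selected male NMRI mice given single i.p. doses of 50 or 150 mg/kg in DMSO:water 1:10 (5 ml/kg), then observed for 24 h for toxic reactions, sedation and hypnosis.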

Mus musculus [9] = assay: Toxicity in NMRI albino mouse at 50 mg/kg, ip assessed as induction of toxic reactions measured after 24 hrs post dose; type: organism-based; parameters: dose 50 mg/kg, route intraperitoneal; conditions: in vivo; method in brief: as §3
Mus musculus [10] = assay: Hypnotic effect in NMRI albino mouse assessed as potentiation of pentobarbital sleeping time by measuring duration of loss of righting reflex at 0.625 mg/kg, ip dosed 30 mins before pentobarbital challenge; type: functional, organism-based; parameters: dose 0.625 mg/kg
Method in brief: (§4)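 Male NMRI mice, 18-22 g, 12 weeks old. Test agent and flumazenil (10 mg/kg) in DMSO:water 1:10, 5 ml/kg i.p., 30 min before pentobarbital 65 mg/kg i.p. (in water). Sleep time is the duration of loss of righting reflex. Mice kept on an electric blanket to prevent hypothermia. n=8 per group, mean + SEM.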

Mus musculus [11] = assay: Induction of anterograde amnesia in NMRI albino mouse assessed as reduction in latency to enter dark compartment at 0.325 to 2.5 mg/kg, ip by passive avoidance test; type: functional, organism-based
Method in brief: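 Male NMRI mice (18-22 g) dosed i.p. in DMSO:water 1:10 (5 ml/kg), 30 min before the test; midazolam 1 mg/kg i.p. in water as reference. On the testing day, 24 h after training, each mouse is placed in the lit compartment and latency to enter the dark compartment is recorded. n=8 per group, mean + SEM.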

Mus musculus [12] = assay: Toxicity in NMRI albino mouse at 50 mg/kg, ip assessed as induction sedation measured after 24 hrs post dose; type: organism-based; parameters: dose 50 mg/kg, route intraperitoneal; conditions: in vivo; method in brief: as §3
Mus musculus [13] = assay: Toxicity in NMRI albino mouse at 150 mg/kg, ip assessed as induction sedation measured after 24 hrs post dose; type: organism-based; parameters: dose 150 mg/kg, route intraperitoneal; conditions: in vivo; method in brief: as §3
Mus musculus [14] = assay: Toxicity in NMRI albino mouse at 50 mg/kg, ip assessed as induction hypnosis measured after 24 hrs post dose; type: organism-based; parameters: dose 50 mg/kg, route intraperitoneal; conditions: in vivo; method in brief: as §3
Mus musculus [15] = assay: Hypnotic effect in NMRI albino mouse assessed as potentiation of pentobarbital sleeping time by measuring duration of loss of righting reflex at 1.25 to 5 mg/kg, ip co-treated with 10 mg/kg BZD receptor antagonist flumazenil; type: functional, organism-based; method in brief: as §4
Mus musculus [16] = assay: Hypnotic effect in NMRI albino mouse assessed as potentiation of pentobarbital sleeping time by measuring duration of loss of righting reflex dosed intraperitoneally 30 mins before pentobarbital challenge; type: functional; method in brief: as §4
Mus musculus [17] = assay: Toxicity in NMRI albino mouse at 150 mg/kg, ip assessed as induction of toxic reactions measured after 24 hrs post dose; type: organism-based; parameters: dose 150 mg/kg, route intraperitoneal; conditions: in vivo; method in brief: as §3

Cc1ncc2n1-c1ccc(Cl)cc1C(c1ccccc1F)=NC2
Activity (Mus musculus [1]): Active

Nc1nnc(-c2ccccc2)n1Cc1ccccc1Cl
IC50 [2]: 2.24 nM
Ki [2]: 1.37 nM

CN1C(=O)CN=C(c2ccccc2)c2cc(Cl)ccc21 [DIAZEPAM]
ED50 (Mus musculus [3]): 0.75 mg/kg
IC50 [2]: 2.5 nM
Ki [2]: 1.53 nM
Activity (Mus musculus [4]): Active
Activity (Mus musculus [5]): inactive
ED50 (Mus musculus [6]): 0.74 mg/kg
Activity (Mus musculus [7]): inactive

Cc1cc(=O)n2nc(-c3ccccc3)n(Cc3ccccc3)c2n1
IC50 [2]: 2.39 nM
Ki [2]: 1.46 nM

Cc1cc(=O)n2nc(-c3ccccc3)n(Cc3ccc(F)cc3)c2n1
IC50 [2]: 1.59 nM
Ki [2]: 0.97 nM

Nc1nnc(-c2ccccc2)n1Cc1ccccc1
IC50 [2]: 0.87 nM
Ki [2]: 0.53 nM

Nc1nnc(-c2ccccc2)n1Cc1ccc(F)cc1
IC50 [2]: 4.45 nM
Ki [2]: 2.73 nM

Cc1cc(=O)n2nc(-c3ccccc3)n(Cc3ccccc3Cl)c2n1
Activity (Mus musculus [8]): Toxic
Activity (Mus musculus [9]): Non-toxic
ED50 (Mus musculus [3]): 56.6 mg/kg
Activity (Mus musculus [10]): inactive
Activity (Mus musculus [11]): Active
Activity (Mus musculus [12]): Toxic
IC50 [2]: 0.68 nM
Ki [2]: 0.42 nM
Activity (Mus musculus [5]): inactive
Activity (Mus musculus [13]): Toxic
Activity (Mus musculus [14]): Toxic
Activity (Mus musculus [15]): inactive
ED50 (Mus musculus [6]): 15 mg/kg
Activity (Mus musculus [16]): Dose-dependent effect
ED50 (Mus musculus [16]; ip): 5 mg/kg
Activity (Mus musculus [17]): Non-toxic
Activity (Mus musculus [7]): inactive
